Experimental data collected from several papers.
Lines come from different studies, so protocols differ.
Sample: plasma

| species | route | dose | notes | half-life [h] | SMILES |
| --- | --- | --- | --- | --- | --- |
| male Sprague-Dawley rat | oral | 3 mg/kg | – | 14 | CCONC(=O)N1CCC[C@H](C(=O)NCc2nc(-c3ccc(C#N)cc3)cs2)C1 |
| rat | intravenous | 2 mg/kg | – | 0.19 | COc1ccc(-c2coc3cc(O)cc(O)c3c2=O)cc1 |
| male Sprague-Dawley rat | intravenous | 5 mg/kg | – | 2.1 | CC(=O)c1c(C)c2cnc(Nc3ccc(N4CCNCC4)cn3)nc2n(C2CCCC2)c1=O |
| male Sprague-Dawley rat | oral | 50 mg/kg | single dose | 17.6 | C[C@H]1Oc2cc(cnc2N)-c2c(nn(C)c2C#N)CN(C)C(=O)c2ccc(F)cc21 |
| male Sprague-Dawley rat | oral | 3 mg/kg | – | 1.6 | CCOCC(=O)N1CCC[C@H](C(=O)NCc2nc(-c3ccc(C#N)nc3)cs2)C1 |
| male Wistar rat | oral | 40 mg/kg | – | 2.5 | C=CC(=O)N1CCC[C@@H](n2nc(-c3ccc(Oc4ccccc4)cc3)c3c(N)ncnc32)C1 |
| male Sprague-Dawley rat | intravenous | 1 mg/kg | – | 7.2 | CC(C)(N)COCC(=O)N1CCC[C@H](C(=O)NCc2nc(-c3ccc(C(F)(F)F)cc3)cs2)C1 |
| rat | intravenous | 2 mg/kg | – | 5.3 | Cc1cc(S(=O)(=O)NC2CC(N3CCN(CC4CCN(c5ccc(NC6CCC(=O)NC6=O)cc5C)CC4)CC3)C2)ccc1Nc1ncc(C(F)(F)F)c(N2CCC[C@](C)(O)C2)n1 (stereo partly shown) |
| male Sprague-Dawley rat | oral | 3 mg/kg | – | 3.9 | COCC(=O)N1CCC[C@H](C(=O)NCc2nc(-c3ccccc3)cs2)C1 |
| male Sprague-Dawley rat | intraperitoneal | 4 mg/kg | – | 4.7 | COc1nc(-c2cccc(-c3ccccc3)c2C)ccc1CNCCNC(=O)CCCCCCCCCCC(=O)N1CCN(CCNC(=O)c2cc3c(=O)n4cccc(C)c4nc3n(CCc3cccs3)c2=N)CC1 |
| male rat | oral | 10 mg/kg | – | 1.09 | CCCCC(=O)Nc1ccc(-c2ccc3ncn(CCC)c(=O)c3c2)cn1 |
| male Sprague-Dawley rat | intravenous | 1 mg/kg | – | 4.4 | NCCOCC(=O)N1CCC[C@H](C(=O)NCc2nc(-c3ccc(C(F)(F)F)cc3)cs2)C1 |
| male Sprague-Dawley rat | oral | 80 mg/kg | – | 11.4 | C[C@@]12C[C@@]3(O)O[C@@H](O1)[C@]1(COC(=O)c4ccccc4)[C@H]3C[C@@]12O[C@@H]1O[C@H](CO)[C@@H](O)[C@H](O)[C@H]1O |
| male Sprague-Dawley rat | intravenous | 1 mg/kg | – | 1.9 | [2H]c1cc(C)c(NC(=O)c2cnc(Nc3cc(N4CCC(O)CC4)nc(C)n3)s2)c(Cl)c1 |
| male Sprague-Dawley rat | oral | 10 mg/kg | – | 19.7 | CCN(CC)Cc1ccc2cc(COC(=O)Nc3ccc(C(=O)NO)cc3)ccc2c1 |
| male Sprague-Dawley rat | oral | 5 mg/kg | – | 0.72 | COc1cc(-c2cc(C(C)=O)n3ccccc23)c(OC)cc1Cn1ccnc1 |

| species | route | dose | notes | half-life [h] | SMILES |
| --- | --- | --- | --- | --- | --- |
| rat | intravenous | 2 mg/kg | – | 3.4 | C[C@H]1CN(c2ccc(C3CCC(=O)NC3=O)cc2F)CCN1CC12CCC(NS(=O)(=O)c3ccc(Nc4ncc(C(F)(F)F)c(N5CCC[C@](C)(O)C5)n4)c(F)c3)(CC1)CO2 (stereo partly shown) |
| male Sprague-Dawley rat | intravenous | 1 mg/kg | – | 1.5 | COCC(=O)N1CCC[C@H](C(=O)NCc2nc(-c3ccc(C#N)cc3)cs2)C1 |
| Sprague-Dawley rat | oral | 40 mg/kg | – | 15.7 | CC[C@@H]([C@H](C)O)n1ncn(-c2ccc(N3CCN(c4ccc(OC[C@@H]5CO[C@@](Cn6cncn6)(c6ccc(F)cc6F)C5)cc4)CC3)cc2)c1=O |
| rat | intravenous | 2 mg/kg | – | 6 | C[C@]1(O)CCCN(c2nc(Nc3ccc(S(=O)(=O)N[C@H]4CC[C@H](CN5CCN(c6ccc(C7CCC(=O)NC7=O)c(F)c6)CC5)CC4)cc3F)ncc2C(F)(F)F)C1 (stereo partly shown) |
| male Sprague-Dawley rat | intravenous | 1 mg/kg | – | 3.8 | Cc1nc(Nc2ncc(C(=O)Nc3c(C)cccc3Cl)s2)cc(N2CC[C@H](N)C2)n1 |
| rat | intravenous | 2 mg/kg | – | 1.2 | CNS(=O)(=O)c1ccc(Nc2ncc3cc(Cl)c(=O)n(C4CCCC4)c3n2)c(C)c1 |
| rat | oral | 40 mg/kg | single dose | 23.2 | [2H]C([2H])([2H])NC(=O)c1cc(Oc2ccc(NC(=O)Nc3ccc(Cl)c(C(F)(F)F)c3)cc2)ccn1 |
| rat | intravenous | 2 mg/kg | – | 5.1 | C[C@]1(O)CCCN(c2nc(Nc3ccc(S(=O)(=O)N[C@@H]4CCN(CC5CCN(c6ccc(C7CCC(=O)NC7=O)cc6F)CC5)C[C@H]4F)cc3F)ncc2C(F)(F)F)C1 (stereo partly shown) |
| male Sprague-Dawley rat | intravenous | 1 mg/kg | single dose | 3.13 | CONC(=O)c1cccc2c1cc(C)n2-c1nc2c(c(NCc3ccccc3)n1)CCCN2 |
| rat | intravenous | 2 mg/kg | – | 0.8 | CNS(=O)(=O)c1ccc(Nc2ncc(C(F)(F)F)c(N3CCC[C@](C)(O)C3)n2)c(C)c1 |
| female Sprague-Dawley rat | intraperitoneal | 50 mg/kg | – | 8.61 | COc1cc(C2C3=C(COC3=O)N(CCO)c3cc4c(cc32)CCC4)cc(OC)c1OC (stereo not shown) |
| rat | intravenous | 2 mg/kg | – | 0.7 | CNS(=O)(=O)c1ccc(Nc2ncc(C(F)(F)F)c(N3CCC(C)(O)CC3)n2)c(C)c1 |
| male Sprague-Dawley rat | oral | 3 mg/kg | – | 1.31 | O=C1CCC(N2Cc3cc(C4CCN(Cc5ccccc5)CC4)ccc3C2=O)C(=O)N1 (stereo not shown) |
| rat | intravenous | 2 mg/kg | – | 4.3 | Cc1cc(S(=O)(=O)N[C@H]2CC[C@H](N3CCN(CC4CCN(c5cccc6c5n(C)c(=O)n6C5CCC(=O)NC5=O)CC4)CC3)CC2)ccc1Nc1ncc(C(F)(F)F)c(N2CCC[C@](C)(O)C2)n1 (stereo partly shown) |
| male Sprague-Dawley rat | intravenous | 1 mg/kg | – | 2.1 | CCOCC(=O)N1CCC[C@H](C(=O)NCc2nc(-c3ccc(C)nc3)cs2)C1 |
